# According to ChEMBL document CHEMBL5357066, “Development of Novel Membrane Disrupting Lipoguanidine Compounds Sensitizing Gram-Negative Bacteria to Antibiotics” (ACS Med Chem Lett, 2024):
# How the values were obtained:
# Pseudomonas aeruginosa [1] = assay: Antibacterial activity against Pseudomonas aeruginosa NCTC 13437 assessed as bacterial growth inhibition incubated for overnight by microbroth dilution method; assay type: functional
# In short: (§1)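 Broth microdilution in Tryptic Soy Broth. DMSO stocks were diluted in TSB as 2-fold series. Overnight TSB cultures were back-diluted to OD 0.01 and mixed 1:1 with compound. Incubation was overnight at 37 °C. MIC was the lowest concentration without visible growth (<0.1 OD600). DMSO vehicle was checked at equivalent concentrations.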
# Acinetobacter baumannii [2] = assay: Antibacterial activity against Acinetobacter baumannii AYE assessed as bacterial growth inhibition incubated for overnight by microbroth dilution method; assay type: functional; in short: as §1
# Acinetobacter baumannii [3] = assay: Antibacterial activity against Acinetobacter baumannii ATCC 17978 assessed as bacterial growth inhibition incubated for overnight by microbroth dilution method; assay type: functional; in short: as §1
# Pseudomonas aeruginosa [4] = assay: Antibacterial activity against Pseudomonas aeruginosa PAO1 assessed as bacterial growth inhibition incubated for overnight by microbroth dilution method; assay type: functional; in short: as §1
# Escherichia coli [5] = assay: Antibacterial activity against Escherichia coli NCTC 12923 assessed as bacterial growth inhibition incubated for overnight by microbroth dilution method; assay type: functional; in short: as §1
# Klebsiella pneumoniae [6] = assay: Synergistic antibacterial activity against Klebsiella pneumoniae NCTC 13368 assessed as rifampicin MIC at <=0.25 times MIC incubated for overnight by microbroth dilution checkerboard assay; assay type: functional
# In short: (§2)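 Checkerboard microdilution under MIC conditions (TSB, overnight, 37 °C). Two-fold series of each agent were combined on one plate before bacteria were added, and single-agent MICs were measured on the same plate. FIC = sum of combination MIC/alone MIC for each agent, taken from the most synergistic well. Three independent repeats, mean ± SD. ≤0.5 was taken as strong synergy and 0.5–<1 as weak.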
# Klebsiella pneumoniae [7] = assay: Synergistic antibacterial activity against […] Klebsiella pneumoniae M6 assessed as rifampicin MIC at <=0.25 times MIC incubated for overnight by microbroth dilution checkerboard assay; assay type: functional
# In short: (§3)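 Checkerboard run under the MIC conditions (TSB, overnight, 37 °C). Antibiotic and lipoguanidine 2-fold series were combined on one plate before bacteria were added. Growth/no-growth was scored as for the MIC (<0.1 OD600). Single-agent MICs were measured on the same plates. Three independent repeats were done.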
# Acinetobacter baumannii [8] = assay: Synergistic antibacterial activity against Acinetobacter baumannii AYE assessed as rifampicin MIC at <=0.25 times MIC incubated for overnight by microbroth dilution checkerboard assay; assay type: functional; in short: as §2
# Acinetobacter baumannii [9] = assay: Synergistic antibacterial activity against Acinetobacter baumannii ATCC 17978 assessed as rifampicin MIC at <=0.25 times MIC incubated for overnight by microbroth dilution checkerboard assay; assay type: functional; in short: as §2
# Pseudomonas aeruginosa [10] = assay: Synergistic antibacterial activity against Pseudomonas aeruginosa PAO1 assessed as rifampicin MIC at <=0.25 times MIC incubated for overnight by microbroth dilution checkerboard assay; assay type: functional
# In short: (§4)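 Checkerboard microdilution in Tryptic Soy Broth, run like the MIC assay. Overnight TSB cultures were back-diluted to OD 0.01 and added 1:1 to the combined two-fold series of both agents, then incubated overnight at 37 °C. Growth/no-growth was called at <0.1 OD600. MICs alone were read on the same plates. FIC index came from the most synergistic well; three independent repeats, mean ± SD.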
# Pseudomonas aeruginosa [11] = assay: Synergistic antibacterial activity against Pseudomonas aeruginosa NCTC 13437 assessed as rifampicin MIC at <=0.25 times MIC incubated for overnight by microbroth dilution checkerboard assay; assay type: functional; in short: as §4
# Escherichia coli [12] = assay: Synergistic antibacterial activity against Escherichia coli NCTC 12923 assessed as rifampicin MIC at <=0.25 times MIC incubated for overnight by microbroth dilution checkerboard assay; assay type: functional; in short: as §2
# Klebsiella pneumoniae [13] = assay: Synergistic antibacterial activity against […] Klebsiella pneumoniae NCTC 13368 assessed as novobiocin MIC at <=0.25 times MIC incubated for overnight by microbroth dilution checkerboard assay; assay type: functional; in short: as §3
# Klebsiella pneumoniae [14] = assay: Synergistic antibacterial activity against […] Klebsiella pneumoniae M6 assessed as novobiocin MIC at <=0.25 times MIC incubated for overnight by microbroth dilution checkerboard assay; assay type: functional; in short: as §3
# Acinetobacter baumannii [15] = assay: Synergistic antibacterial activity against Acinetobacter baumannii AYE assessed as novobiocin MIC at <=0.25 times MIC incubated for overnight by microbroth dilution checkerboard assay; assay type: functional; in short: as §2
# Acinetobacter baumannii [16] = assay: Synergistic antibacterial activity against Acinetobacter baumannii ATCC 17978 assessed as novobiocin MIC at <=0.25 times MIC incubated for overnight by microbroth dilution checkerboard assay; assay type: functional; in short: as §2
# Pseudomonas aeruginosa [17] = assay: Synergistic antibacterial activity against Pseudomonas aeruginosa PAO1 assessed as novobiocin MIC at <=0.25 times MIC incubated for overnight by microbroth dilution checkerboard assay; assay type: functional; in short: as §4
# Pseudomonas aeruginosa [18] = assay: Synergistic antibacterial activity against Pseudomonas aeruginosa NCTC 13437 assessed as novobiocin MIC at <=0.25 times MIC incubated for overnight by microbroth dilution checkerboard assay; assay type: functional; in short: as §4
# Escherichia coli [19] = assay: Synergistic antibacterial activity against Escherichia coli NCTC 12923 assessed as novobiocin MIC at <=0.25 times MIC incubated for overnight by microbroth dilution checkerboard assay; assay type: functional; in short: as §2
# Erythrocyte = assay: Hemolytic activity in human Red blood cells at 512 microg/ml measured after 1 hrs by absorbance based assay; assay type: toxicity, cell-based; details: dose 512 µg/ml
# In short: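 Titrations in PBS were incubated with freshly collected human red blood cells for 1 h at 37 °C. Controls were 0.1% Triton-X-100 (full lysis) and PBS alone (no lysis). After centrifugation, supernatant OD550 was read. % haemolysis = (AP−AB)/(AC−AB)×100. Data are means and standard error of three biological replicates.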
# Klebsiella pneumoniae [20] = assay: Synergistic antibacterial activity against Klebsiella pneumoniae NCTC 13368 assessed as fold change in rifampicin MIC at <=0.25 times MIC incubated for overnight by microbroth dilution checkerboard assay relative to rifampicin alone; assay type: functional; in short: as §3
# Acinetobacter baumannii [21] = assay: Synergistic antibacterial activity against Acinetobacter baumannii AYE assessed as fold change in rifampicin MIC at <=0.25 times MIC incubated for overnight by microbroth dilution checkerboard assay relative to rifampicin alone; assay type: functional; in short: as §2
# Acinetobacter baumannii [22] = assay: Synergistic antibacterial activity against Acinetobacter baumannii ATCC 17978 assessed as fold change in rifampicin MIC at <=0.25 times MIC incubated for overnight by microbroth dilution checkerboard assay relative to rifampicin alone; assay type: functional; in short: as §2
# Pseudomonas aeruginosa [23] = assay: Synergistic antibacterial activity against Pseudomonas aeruginosa PAO1 assessed as fold change in rifampicin MIC at <=0.25 times MIC incubated for overnight by microbroth dilution checkerboard assay relative to rifampicin alone; assay type: functional; in short: as §4
# Pseudomonas aeruginosa [24] = assay: Synergistic antibacterial activity against Pseudomonas aeruginosa NCTC 13437 assessed as fold change in rifampicin MIC at <=0.25 times MIC incubated for overnight by microbroth dilution checkerboard assay relative to rifampicin alone; assay type: functional; in short: as §4
# Escherichia coli [25] = assay: Synergistic antibacterial activity against Escherichia coli NCTC 12923 assessed as fold change in rifampicin MIC at <=0.25 times MIC incubated for overnight by microbroth dilution checkerboard assay relative to rifampicin alone; assay type: functional; in short: as §2
# Klebsiella pneumoniae [26] = assay: Synergistic antibacterial activity against Klebsiella pneumoniae NCTC 13368 assessed as fold change in novobiocin MIC at <=0.25 times MIC incubated for overnight by microbroth dilution checkerboard assay relative to novobiocin alone; assay type: functional; in short: as §2
# Klebsiella pneumoniae [27] = assay: Synergistic antibacterial activity against Klebsiella pneumoniae M6 assessed as fold change in novobiocin MIC at <=0.25 times MIC incubated for overnight by microbroth dilution checkerboard assay relative to novobiocin alone; assay type: functional; in short: as §2
# Acinetobacter baumannii [28] = assay: Synergistic antibacterial activity against Acinetobacter baumannii AYE assessed as fold change in novobiocin MIC at <=0.25 times MIC incubated for overnight by microbroth dilution checkerboard assay relative to novobiocin alone; assay type: functional; in short: as §2
# Acinetobacter baumannii [29] = assay: Synergistic antibacterial activity against Acinetobacter baumannii ATCC 17978 assessed as fold change in novobiocin MIC at <=0.25 times MIC incubated for overnight by microbroth dilution checkerboard assay relative to novobiocin alone; assay type: functional; in short: as §2
# Pseudomonas aeruginosa [30] = assay: Synergistic antibacterial activity against Pseudomonas aeruginosa PAO1 assessed as fold change in novobiocin MIC at <=0.25 times MIC incubated for overnight by microbroth dilution checkerboard assay relative to novobiocin alone; assay type: functional; in short: as §4
# Pseudomonas aeruginosa [31] = assay: Synergistic antibacterial activity against Pseudomonas aeruginosa NCTC 13437 assessed as fold change in novobiocin MIC at <=0.25 times MIC incubated for overnight by microbroth dilution checkerboard assay relative to novobiocin alone; assay type: functional; in short: as §2
# Escherichia coli [32] = assay: Synergistic antibacterial activity against Escherichia coli NCTC 12923 assessed as fold change in novobiocin MIC at <=0.25 times MIC incubated for overnight by microbroth dilution checkerboard assay relative to novobiocin alone; assay type: functional; in short: as §2
# Klebsiella pneumoniae [33] = assay: Antibacterial activity against Klebsiella pneumoniae M6 assessed as bacterial growth inhibition incubated for overnight by microbroth dilution method
# Klebsiella pneumoniae [34] = assay: Antibacterial activity against ESBL Klebsiella pneumoniae NCTC 13368 assessed as bacterial growth inhibition incubated for overnight by microbroth dilution method
smiles,measurement,setting,value
CCCCCCCCCCNC(=N)NCCCCNC(=N)N,MIC,Pseudomonas aeruginosa [1],> 128 µg/mL
same,MIC,Acinetobacter baumannii [2],> 128 µg/mL
same,MIC,Acinetobacter baumannii [3],> 128 µg/mL
same,MIC,Pseudomonas aeruginosa [4],64 µg/mL
same,MIC,Escherichia coli [5],64 µg/mL
same,MIC,Klebsiella pneumoniae [6],≤ 0.125 µg/mL
same,MIC,Klebsiella pneumoniae [7],≤ 0.125 µg/mL
same,MIC,Acinetobacter baumannii [8],≤ 0.125 µg/mL
same,MIC,Acinetobacter baumannii [9],≤ 0.125 µg/mL
same,MIC,Pseudomonas aeruginosa [10],2 µg/mL
same,MIC,Pseudomonas aeruginosa [11],≤ 0.125 µg/mL
same,MIC,Escherichia coli [12],≤ 0.125 µg/mL
same,MIC,Klebsiella pneumoniae [13],8 µg/mL
same,MIC,Klebsiella pneumoniae [14],1 µg/mL
same,MIC,Acinetobacter baumannii [15],0.125 µg/mL
same,MIC,Acinetobacter baumannii [16],0.125 µg/mL
same,MIC,Pseudomonas aeruginosa [17],4 µg/mL
same,MIC,Pseudomonas aeruginosa [18],4 µg/mL
same,MIC,Escherichia coli [19],2 µg/mL
same,Activity,Erythrocyte,Toxic
same,fold change (FC),Klebsiella pneumoniae [20],>=4
same,fold change (FC),Acinetobacter baumannii [21],>=4
same,fold change (FC),Acinetobacter baumannii [22],>=4
same,fold change (FC),Pseudomonas aeruginosa [23],>=4
same,fold change (FC),Pseudomonas aeruginosa [24],>=4
same,fold change (FC),Escherichia coli [25],>=4
same,fold change (FC),Klebsiella pneumoniae [26],>=4
same,fold change (FC),Klebsiella pneumoniae [27],>=4
same,fold change (FC),Acinetobacter baumannii [28],>=4
same,fold change (FC),Acinetobacter baumannii [29],>=4
same,fold change (FC),Pseudomonas aeruginosa [30],>=4
same,fold change (FC),Pseudomonas aeruginosa [31],>=4
same,fold change (FC),Escherichia coli [32],>=4
same,MIC,Klebsiella pneumoniae [33],> 128 µg/mL
same,MIC,Klebsiella pneumoniae [34],> 128 µg/mL
